# Legend:
# Adenosine receptor A2b = target: T1, Adenosine receptor A2b (Homo sapiens, UniProt P29275); assay: Displacement of [3H]DPCPX from human adenosine A2B receptor expressed in HEK293 cell membranes incubated for 30 mins by scintillation counting method; design: species or system Cell membrane
# T1 sequence (P29275 whole entry): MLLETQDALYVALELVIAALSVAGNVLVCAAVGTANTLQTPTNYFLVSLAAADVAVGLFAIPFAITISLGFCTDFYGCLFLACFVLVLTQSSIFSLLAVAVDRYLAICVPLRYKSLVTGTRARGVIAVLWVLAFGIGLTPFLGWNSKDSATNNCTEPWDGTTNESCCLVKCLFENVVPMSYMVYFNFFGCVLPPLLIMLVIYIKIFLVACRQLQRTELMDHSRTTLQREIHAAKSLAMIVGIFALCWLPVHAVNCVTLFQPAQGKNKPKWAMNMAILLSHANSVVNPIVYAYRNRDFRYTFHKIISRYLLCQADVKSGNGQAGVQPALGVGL
# [1] = target: T2, Adenosine receptor A1 (Homo sapiens) (UniProt P30542); assay: Displacement of [3H]DPCPX from human adenosine A1 receptor expressed in CHO cell membranes at 1 uM incubated for 60 mins by scintillation counting method; settings: Cell membrane
# T2 sequence (whole entry): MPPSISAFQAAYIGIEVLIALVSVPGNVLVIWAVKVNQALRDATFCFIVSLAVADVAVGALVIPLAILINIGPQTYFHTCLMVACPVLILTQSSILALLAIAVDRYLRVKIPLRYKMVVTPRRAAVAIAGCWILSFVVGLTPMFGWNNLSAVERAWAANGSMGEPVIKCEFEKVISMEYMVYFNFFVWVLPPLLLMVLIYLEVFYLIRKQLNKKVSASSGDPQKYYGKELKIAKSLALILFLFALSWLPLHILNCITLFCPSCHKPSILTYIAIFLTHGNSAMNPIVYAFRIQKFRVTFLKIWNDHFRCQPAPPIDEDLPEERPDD
# [2] = target: Adenosine receptor A2a (Homo sapiens) (UniProt P29274); assay: Displacement of [3H]ZM2421385 from adenosine A2A receptor expressed in human HeLa cell membranes at 1 uM incubated for 30 mins by scintillation counting method; settings: Cell membrane
# Chain of Adenosine receptor A2a (Homo sapiens) (P29274 whole entry): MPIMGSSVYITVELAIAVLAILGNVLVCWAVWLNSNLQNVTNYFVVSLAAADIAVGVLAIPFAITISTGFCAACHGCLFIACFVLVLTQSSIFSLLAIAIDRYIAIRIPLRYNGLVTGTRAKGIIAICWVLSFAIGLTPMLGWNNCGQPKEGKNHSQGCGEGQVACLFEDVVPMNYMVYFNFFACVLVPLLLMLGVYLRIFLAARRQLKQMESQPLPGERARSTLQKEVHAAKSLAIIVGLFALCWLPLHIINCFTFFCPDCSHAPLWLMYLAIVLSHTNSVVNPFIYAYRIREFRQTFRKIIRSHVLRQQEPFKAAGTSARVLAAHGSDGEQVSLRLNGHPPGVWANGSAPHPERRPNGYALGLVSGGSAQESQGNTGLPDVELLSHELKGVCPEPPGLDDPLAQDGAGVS
# [3] = target: T3, Adenosine receptor A3 (Homo sapiens) (UniProt P0DMS8); assay: Displacement of [3H]NECA from adenosine A3 receptor expressed in human HeLa cell membranes at 1 uM incubated for 180 mins by scintillation counting method; settings: Cell membrane
# T3 sequence (whole entry): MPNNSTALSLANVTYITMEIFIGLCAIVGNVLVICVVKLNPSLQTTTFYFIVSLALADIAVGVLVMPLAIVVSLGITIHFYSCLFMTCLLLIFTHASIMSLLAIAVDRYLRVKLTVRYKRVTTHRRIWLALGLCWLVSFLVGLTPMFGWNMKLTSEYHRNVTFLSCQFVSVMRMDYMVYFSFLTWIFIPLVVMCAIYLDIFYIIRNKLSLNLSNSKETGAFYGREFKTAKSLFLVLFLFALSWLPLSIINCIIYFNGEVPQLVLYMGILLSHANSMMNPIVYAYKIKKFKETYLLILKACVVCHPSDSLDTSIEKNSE
# Method in brief: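 hA3AR in HeLa membranes (3 pmol/mg protein) with 10 nM [3H]NECA (KD 8.7 nM); nonspecific binding with 100 μM R-PIA; incubated 180 min at 25 °C, washed, filtered, radioactivity counted.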
# [4] = target: T4, Adenosine receptor A2b (Homo sapiens) (UniProt P29275); assay: Displacement of [3H]DPCPX from human adenosine A2B receptor expressed in HEK293 cell membranes at 1 uM incubated for 30 mins by scintillation counting method; settings: Cell membrane
# T4 sequence (whole entry): T1 sequence (P29275 whole entry)
Compound,Ki (Adenosine receptor A2b) [µM],inhibition [1] [%],inhibition [2] [%],inhibition [3] [%],inhibition [4] [%]
CCOC(=O)C1=C(C)N=C(S)NC1c1cccs1 (racemic),3.25,–,–,–,–
COC(=O)C1=C(C)N=C(S)NC1c1ccco1 (racemic),0.984,11,20,1,–
CC1=C(C(=O)OCc2ccccc2)C(c2ccsc2)NC(=O)N1C (racemic),4.52,46,30,14,–
CC1=C(C(=O)OCC(C)C)C(c2ccsc2)NC(=O)N1 (racemic),1.19,56,37,21,–
CC1=C(C(=O)OCc2ccccc2)C(c2cccs2)NC(=O)N1 (racemic),1.92,45,30,8,–
CC1=C(C(=O)OCc2ccccc2)C(c2ccco2)NC(=O)N1 (racemic),0.887,36,26,3,–
CC1=C(C(=O)CC(C)C)C(c2ccoc2)NC(=O)N1 (racemic),1.01,23,20,18,–
CCCOC(=O)C1=C(C)NC(=O)NC1c1cccs1 (racemic),1.52,43,30,32,–
CC1=C(C(=O)OC(C)(C)C)C(c2ccoc2)NC(=S)N1 (racemic),1.89,18,15,19,–
CC1=C(C(=O)C2CC2)C(c2ccco2)NC(=O)N1 (racemic),1.06,2,2,7,–
CC1=C(C(=O)OC2CCC2)C(c2cccs2)NC(=O)N1 (racemic),1.09,24,26,2,–
CC1=C(c2ncc(C)o2)C(c2ccco2)NC(=O)N1 (racemic),0.905,27,23,4,–
CC1=C(C(=O)OCc2ccccc2)C(c2ccoc2)NC(=O)N1 (racemic),6.65,41,24,1,–
CCCOC(=O)C1=C(C)NC(=O)NC1c1ccoc1 (racemic),1.19,50,45,11,–
CC1=C(C(=O)OCC2CC2)C(c2cccs2)NC(=O)N1 (racemic),1.57,23,27,1,–
CC1=C(C(=O)OCC(C)C)C(c2cccs2)NC(=O)N1 (racemic),2.13,25,12,11,–
CC1=C(C(=O)OC2CCCC2)C(c2ccoc2)NC(=O)N1 (racemic),1.01,6,1,1,–
CC1=C(C(=O)OCC2CCC2)C(c2cccs2)NC(=O)N1 (racemic),2.84,39,22,1,–
CC1=C(C(=O)CC(C)C)C(c2ccsc2)NC(=O)N1 (racemic),1,37,19,14,–
CC1=C(c2ncc(C)o2)C(c2ccsc2)NC(=O)N1 (racemic),1.13,34,20,2,–
CC1=C(C(=O)OC(C)(C)C)C(c2ccoc2)NC(=O)N1 (racemic),4.44,11,9,2,–
CC1=C(C(=O)OC2CCCC2)C(c2cccs2)NC(=O)N1 (racemic),–,9,20,1,1
CC1=C(C(=O)OC2CCCCC2)C(c2cccs2)NC(=O)N1 (racemic),–,7,14,1,3
CC1=C(C(=O)OC2CCCCC2)C(c2ccsc2)NC(=O)N1 (racemic),–,8,2,1,4
CCC(C)OC(=O)C1=C(C)NC(=O)NC1c1cccs1 (racemic),–,5,2,7,7
CCC(C)OC(=O)C1=C(C)NC(=O)NC1c1ccsc1 (racemic),–,5,1,7,39
CCC(CC)OC(=O)C1=C(C)NC(=O)NC1c1ccsc1 (racemic),–,22,1,6,26

# Continued, values first:
Ki (Adenosine receptor A2b) [µM],inhibition [1] [%],inhibition [2] [%],inhibition [3] [%],inhibition [4] [%],Compound
0.0111,10,9,6,–,CCOC(=O)C1=C(C)NC(=O)N[C@@H]1c1ccsc1
0.0063,8,13,1,–,CC1=C(C(=O)OC(C)C)[C@@H](c2ccco2)NC(=S)N1
0.315,–,–,–,–,CC1=C(C(=O)OC(C)C)C(c2ccsc2)NC(=S)N1 (racemic)
0.0843,6,1,3,–,CCC(C)OC(=O)C1=C(C)NC(=O)NC1c1ccco1 (racemic)
0.577,1,23,14,–,CC1=C(C(=O)OC2CCCC2)C(c2ccco2)NC(=O)N1 (racemic)
0.201,13,1,11,–,CCC(C)OC(=O)C1=C(C)NC(=O)NC1c1ccoc1 (racemic)
0.801,21,14,1,–,CC1=C(c2ncc(C)o2)C(c2ccoc2)NC(=O)N1 (racemic)
0.199,27,36,13,–,CC1=C(C(=O)OCC(C)C)C(c2ccco2)NC(=O)N1 (racemic)
0.307,20,32,1,–,CC1=C(C(=O)OC2CCC2)C(c2ccoc2)NC(=O)N1 (racemic)
0.138,29,36,1,–,CC1=C(C(=O)OCC2CC2)C(c2ccco2)NC(=O)N1 (racemic)
0.405,40,41,3,–,CC1=C(C(=O)OC2CCC2)C(c2ccsc2)NC(=O)N1 (racemic)
0.201,44,48,6,–,CCCOC(=O)C1=C(C)NC(=O)NC1c1ccsc1 (racemic)
0.24,16,6,31,–,CC1=C(C(=O)CC(C)C)C(c2ccco2)NC(=O)N1 (racemic)
0.0951,19,41,1,–,CC1=C(C(=O)OC2CCC2)C(c2ccco2)NC(=O)N1 (racemic)
0.739,46,25,2,–,CC1=C(C(=O)OCC2CCC2)C(c2ccoc2)NC(=O)N1 (racemic)
0.637,9,2,3,–,CC1=C(C(=O)SC(C)C)C(c2ccoc2)NC(=O)N1 (racemic)
0.807,1,6,1,–,CCCC(=O)C1=C(C)NC(=O)NC1c1ccco1 (racemic)
0.426,29,43,3,–,CC1=C(C(=O)OCC2CC2)C(c2ccoc2)NC(=O)N1 (racemic)
0.561,42,22,1,–,CC1=C(C(=O)OCC2CCC2)C(c2ccco2)NC(=O)N1 (racemic)
